Source: the RNAGym collection of RNA variant scans (doi:10.1002/anie.201605470)

B1: Osa-1-4 twister ribozyme (parent)
chain: CCGCCUAACACUGCCAAUGCCGGUCCCAAGCCCGGAUAAAAGUGGAGGGGGCGG

Variants of: B1
Experiment: self-cleavage, relative activity (ratio to wild type); higher = more cleavage; co-transcriptional
How it was run: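 A DNA template was synthesised for a 54-nucleotide twister ribozyme from Oryza sativa, with 97 % wild-type base and 1 % of each other base at each of the 48 positions downstream of the cleavage site. The ribozyme cleaved itself co-transcriptionally during 2 h of in vitro transcription at 37 °C. Reverse transcription with a template-switching oligonucleotide, PCR amplification and deep sequencing followed, and cleavage status came from reads with or without upstream sequence. Relative activity is the fraction cleaved normalised to wild type.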

| Variant | self-cleavage |
| --- | --- |
| CCGCCUCACACUGCCAAUGCCGGUCCCAAGCCCGGAUAACAGUGGAGGGGGCGG [A40C A7C] | 0.02 |
| CCGCCUGACACUGCCAAUGCCGGUCCCAAGCCCGGAUAACAGUGGAGGGGGCGG [A40C A7G] | 0.06 |
| CCGCCUUACACUGCCAAUGCCGGUCCCAAGCCCGGAUAACAGUGGAGGGGGCGG [A40C A7U] | 0.02 |
| CCGCCUAACACUGCCAAUGCCGGUCCCAAGCCCGGAGAUAAGUGGAGGGGGCGG [A39U U37G] | 1.02 |
| CCGCCUAACACUGCCAAUGCCGGUCCCAAGCCCGGACAUAAGUGGAGGGGGCGG [A39U U37C] | 1 |
| CCGCCUAACACUGCCAAUGCCGGUCCCAAGCCCGGAAAUAAGUGGAGGGGGCGG [A39U U37A] | 0.99 |
| CCGCCUAACACUGCCAAUGCCGGUCCCAAGCCCGGAUAUAAGUGGAGGGGGCAG [A39U G53A] | 0.49 |
| CCGCCUAACACUGCCAAUGCCGGUCCCAAGCCCGGAUAUAAGUGGAGGGGGCUG [A39U G53U] | 0.19 |
| CCGCCUAACACUGCCAAUGCCGGUCCCAAGCCCGGAUAUAAGUGGAGGGGGCCG [A39U G53C] | 0.07 |
| CCGCCUAACACUGCCAAUGCCGGUCCCAAGCCCGGAUAUAAGUGGAGGGGGCGC [A39U G54C] | 0.73 |
| CCGCCUAACACUGCCAAUGCCGGUCCCAAGCCCGGAUAUAAGUGGAGGGGGCGU [A39U G54U] | 0.77 |
| CCGCCUAACACUGCCAAUGCCGGUCCCAAGCCCGGAUAUAAGUGGAGGGGGCGA [A39U G54A] | 0.73 |
| CCGCCUAACACUGCCAAUGCCGGUCCCAAGCCCGGAUAUAAGUGGAGGGGCCGG [A39U G51C] | 0.06 |
| CCGCCUAACACUGCCAAUGCCGGUCCCAAGCCCGGAUAUAAGUGGAGGGGACGG [A39U G51A] | 0.61 |
| CCGCCUAACACUGCCAAUGCCGGUCCCAAGCCCGGAUAUAAGUGGAGGGGUCGG [A39U G51U] | 0.28 |
| CCGCCUAACACUGCCAAUGCCGGUCCCAAGCCCGGAUAACAGUGGCGGGGGCGG [A40C A46C] | 0.04 |
| CCGCCUAACACUGCCAAUGCCGGUCCCAAGCCCGGAUAACAGUGGGGGGGGCGG [A40C A46G] | 0.02 |
| CCGCCUAACACUGCCAAUGCCGGUCCCAAGCCCGGAUAACAGUGGUGGGGGCGG [A40C A46U] | 0.03 |
| CCGCCUAACACUGCCAAUGCCGGUCCCAAGCCCGGAUAUAAGCGGAGGGGGCGG [A39U U43C] | 0.12 |
| CCGCCUAACACUGCCAAUGCCGGUCCCAAGCCCGGAUAUAAGGGGAGGGGGCGG [A39U U43G] | 0.18 |
| CCGCCUAACACUGCCAAUGCCGGUCCCAAGCCCGGAUAUAAGAGGAGGGGGCGG [A39U U43A] | 0.43 |
| CCGCCUAACACCGCCAAUGCCGGUCCCAAGCCCGGAUAUAAGUGGAGGGGGCGG [A39U U12C] | 0.15 |
| CCGCCUAACACGGCCAAUGCCGGUCCCAAGCCCGGAUAUAAGUGGAGGGGGCGG [A39U U12G] | 0.15 |
| CCGCCUAACACAGCCAAUGCCGGUCCCAAGCCCGGAUAUAAGUGGAGGGGGCGG [A39U U12A] | 0.59 |
| CCGCCUAACAGUGCCAAUGCCGGUCCCAAGCCCGGAUAACAGUGGAGGGGGCGG [A40C C11G] | 0.03 |

| Variant | self-cleavage |
| --- | --- |
| CCGCCUAACAUUGCCAAUGCCGGUCCCAAGCCCGGAUAACAGUGGAGGGGGCGG [A40C C11U] | 0.07 |
| CCGCCUAACAAUGCCAAUGCCGGUCCCAAGCCCGGAUAACAGUGGAGGGGGCGG [A40C C11A] | 0.05 |
| CCGCCUAACACUGCCAAGGCCGGUCCCAAGCCCGGAUAUAAGUGGAGGGGGCGG [A39U U18G] | 0.88 |
| CCGCCUAACACUGCCAAAGCCGGUCCCAAGCCCGGAUAUAAGUGGAGGGGGCGG [A39U U18A] | 0.95 |
| CCGCCUAACACUGCCAACGCCGGUCCCAAGCCCGGAUAUAAGUGGAGGGGGCGG [A39U U18C] | 0.97 |
| CCGCCUAACACUGUCAAUGCCGGUCCCAAGCCCGGAUAACAGUGGAGGGGGCGG [A40C C14U] | 0.05 |
| CCGCCUAACACUGACAAUGCCGGUCCCAAGCCCGGAUAACAGUGGAGGGGGCGG [A40C C14A] | 0.04 |
| CCGCCUAACACUGGCAAUGCCGGUCCCAAGCCCGGAUAACAGUGGAGGGGGCGG [A40C C14G] | 0.03 |
| CCGCCUAGCACUGCCAAUGCCGGUCCCAAGCCCGGAUAACAGUGGAGGGGGCGG [A40C A8G] | 0.05 |
| CCGCCUACCACUGCCAAUGCCGGUCCCAAGCCCGGAUAACAGUGGAGGGGGCGG [A40C A8C] | 0.04 |
| CCGCCUAUCACUGCCAAUGCCGGUCCCAAGCCCGGAUAACAGUGGAGGGGGCGG [A40C A8U] | 0.04 |
| CCGCCUAACACUGCCAAUGCCGGGCCCAAGCCCGGAUAUAAGUGGAGGGGGCGG [A39U U24G] | 0.03 |
| CCGCCUAACACUGCCAAUGCCGGCCCCAAGCCCGGAUAUAAGUGGAGGGGGCGG [A39U U24C] | 0.12 |
| CCGCCUAACACUGCCAAUGCCGGACCCAAGCCCGGAUAUAAGUGGAGGGGGCGG [A39U U24A] | 0.07 |
| CCGCCUAACACUGCCAAUGCCGGUCCCAAGCCCGGAUAACAGUGGAGGGGGCGG [A40C] | 0.09 |
| CCGCCUAACACUGCCAAUGCCGGUCCCAAGCCCGGAUAACCGUGGAGGGGGCGG [A40C A41C] | 0.28 |
| CCGCCUAACACUGCCAAUGCCGGUCCCAAGCCCGGAUAACUGUGGAGGGGGCGG [A40C A41U] | 0.42 |
| CCGCCUAACACUGCCAAUGCCGGUCCCAAGCCCGGAUAACGGUGGAGGGGGCGG [A40C A41G] | 0.1 |
| CCGCCUAACACUGCCAAUGCCGGUCCCAAGCCCGGAUAUAAGUGGAGGGUGCGG [A39U G50U] | 1.01 |
| CCGCCUAACACUGCCAAUGCCGGUCCCAAGCCCGGAUAUAAGUGGAGGGCGCGG [A39U G50C] | 0.82 |
| CCGCCUAAGACUGCCAAUGCCGGUCCCAAGCCCGGAUAACAGUGGAGGGGGCGG [A40C C9G] | 0.07 |
| CCGCCUAAUACUGCCAAUGCCGGUCCCAAGCCCGGAUAACAGUGGAGGGGGCGG [A40C C9U] | 0.05 |
| CCGCCUAAAACUGCCAAUGCCGGUCCCAAGCCCGGAUAACAGUGGAGGGGGCGG [A40C C9A] | 0.02 |
| CCGCCUAACACUGCAAAUGCCGGUCCCAAGCCCGGAUAACAGUGGAGGGGGCGG [A40C C15A] | 0.05 |
